In PubChem BioAssay AID504354 (Broad Institute, 2011):
A number with no mark means an inactive call.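 How the source made its calls: active means curve reaches 10% of the strong reference activator's caspase signal at or below the top valid tested dose; inactive means signal moves in the opposite direction, or the rest.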

Assay: caspase activation in unprimed MEWO cells, dose response, counter-screen for A1 inhibitor project, cell-based, luminescence, dry powder, set 2 (AID 504354)
Conditions: caspase-Glo luminescence, 3 h, active compounds read high; at 35 µM unless noted
Summary of the method: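 Material – unprimed MEWO cell line expressing A1 · Quantity – 2500 cells per well · Medium – RPMI-1640 growth medium with 10% FBS · Doses – compound delivered into wells by pin transfer · Times – 3 h 37 °C compound exposure, 1 h room-temperature reagent incubation · Measured by – CaspaseGlo luminescence · Evaluation – caspase activity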

SMILES | caspase activation
CCOC(=O)N1CCN(c2c([N+](=O)[O-])c(=O)n(C)c3ccccc23)CC1 | 2.35%
Cc1ccc(Sc2c([N+](=O)[O-])c(=O)oc3ccccc23)cc1 | -4.32%
O=c1oc2ccccc2c(Nc2cc(Cl)cc(Cl)c2)c1[N+](=O)[O-] | -1.06% [at 8 µM]
Cn1c(=O)c([N+](=O)[O-])c(-n2cnc3ccccc32)c2ccccc21 | 1.87% [at 4.2 µM]
Cc1ccc(Nc2c([N+](=O)[O-])c(=O)oc3ccccc23)cc1 | 1.87% [at 2.1 µM]
Cn1c(=O)c([N+](=O)[O-])c(Nc2ccc(Cl)cc2)c2ccccc21 | 1.87% [at 1 µM]
CCSc1c([N+](=O)[O-])c(=O)oc2ccccc12 | -0.935% [at 0.26 µM]
O=C(Oc1cccc(/C=N/Nc2nc(Nc3ccccc3)nc(N3CCOCC3)n2)c1)c1ccco1 | 2.6% [at 16 µM]
Cc1ccc(Nc2c([N+](=O)[O-])c(=O)n(C)c3ccccc23)cc1 | 1.4% [at 1 µM]
CCOCCCNc1c([N+](=O)[O-])c(=O)n(C)c2ccccc12 | 2.4%
O=[N+]([O-])c1cnc2ccccc2c1Sc1ccccc1 | 5.29% [at 16 µM]
Cc1ccc(Sc2c([N+](=O)[O-])cnc3ccccc23)cc1 | 6.63% [at 16 µM]
CN1C(=O)C(C)(C)N(Cc2ccccc2)c2ccccc21 | 0.935% [at 2.1 µM]
O=c1oc2ccccc2c(Sc2ccccc2)c1[N+](=O)[O-] | -5.15%
Cc1ccc(Sc2c([N+](=O)[O-])c(=O)n(C)c3ccccc23)cc1 | 2.38%
Cn1c(=O)c([N+](=O)[O-])c(Cl)c2ccccc21 | 4.66% [at 8 µM]
Cn1c(=O)c([N+](=O)[O-])c(Oc2ccccc2)c2ccccc21 | 2.97% [at 0.135 µM]
Cc1ccc(Sc2cc(=O)n(C)c3ccccc23)cc1 | -6.38%
O=c1oc2ccccc2c(Cl)c1[N+](=O)[O-] | -4.52% [at 16 µM]
O=c1oc2ccccc2c(N2CCCCC2)c1[N+](=O)[O-] | -1.32% [at 16 µM]
